According to ChEMBL document CHEMBL2417390 (J Med Chem, 2013):

What was measured:
[1] = molecular target: T1, Steroid 17-alpha-hydroxylase/17,20 lyase (Homo sapiens, UniProt P05093); test: Inhibition of human CYP17 expressed in Escherichia coli using 1,2[3H]-progesterone as substrate in presence of NADPH
T1 sequence (P05093 whole entry): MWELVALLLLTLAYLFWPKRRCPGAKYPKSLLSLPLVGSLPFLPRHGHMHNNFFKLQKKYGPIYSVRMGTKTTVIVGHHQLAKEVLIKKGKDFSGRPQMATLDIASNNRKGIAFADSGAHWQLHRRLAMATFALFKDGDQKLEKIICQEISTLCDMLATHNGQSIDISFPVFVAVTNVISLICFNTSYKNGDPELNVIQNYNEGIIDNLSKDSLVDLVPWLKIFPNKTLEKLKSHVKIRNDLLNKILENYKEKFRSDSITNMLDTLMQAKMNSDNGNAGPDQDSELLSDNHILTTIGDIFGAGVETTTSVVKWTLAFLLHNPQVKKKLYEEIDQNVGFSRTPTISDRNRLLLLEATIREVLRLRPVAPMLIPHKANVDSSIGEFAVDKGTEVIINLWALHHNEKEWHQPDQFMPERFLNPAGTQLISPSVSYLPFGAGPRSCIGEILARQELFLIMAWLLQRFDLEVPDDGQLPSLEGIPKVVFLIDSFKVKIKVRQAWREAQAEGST
How it was run: (§1)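 Human CYP17 was recombinantly expressed in E. coli. The substrate was progesterone at 25 µM, with NADPH as cofactor.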

[2] = molecular target: T2, Cytochrome P450 11B2, mitochondrial (Homo sapiens, UniProt P19099); test: Inhibition of human CYP11B2 expressed in hamster V79MZh cells using [1,2-3H]-11-deoxycorticosterone as substrate; format: cell-based
T2 sequence (P19099 whole entry): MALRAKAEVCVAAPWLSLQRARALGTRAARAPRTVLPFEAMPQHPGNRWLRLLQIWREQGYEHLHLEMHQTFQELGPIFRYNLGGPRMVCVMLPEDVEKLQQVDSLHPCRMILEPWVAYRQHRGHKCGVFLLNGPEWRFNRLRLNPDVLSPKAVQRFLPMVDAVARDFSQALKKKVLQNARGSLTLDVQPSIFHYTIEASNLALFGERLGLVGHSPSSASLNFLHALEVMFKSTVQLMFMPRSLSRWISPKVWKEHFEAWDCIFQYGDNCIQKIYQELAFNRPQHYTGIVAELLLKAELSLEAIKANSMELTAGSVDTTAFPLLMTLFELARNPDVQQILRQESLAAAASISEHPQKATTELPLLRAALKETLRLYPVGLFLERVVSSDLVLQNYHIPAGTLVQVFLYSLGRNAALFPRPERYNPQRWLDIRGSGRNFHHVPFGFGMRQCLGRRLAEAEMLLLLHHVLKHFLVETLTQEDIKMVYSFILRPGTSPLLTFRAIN

Homo sapiens = species: Homo sapiens; test: Selectivity factor, ratio of IC50 for human CYP11B1 to IC50 for human CYP11B2
Aromatase = molecular target: T3, Aromatase (Homo sapiens, UniProt P11511); test: Inhibition of CYP19 in human placental microsomes using [1beta-3H]androstenedione as substrate by 3H2O-method; parameters: species or system Placenta
T3 sequence (P11511 whole entry): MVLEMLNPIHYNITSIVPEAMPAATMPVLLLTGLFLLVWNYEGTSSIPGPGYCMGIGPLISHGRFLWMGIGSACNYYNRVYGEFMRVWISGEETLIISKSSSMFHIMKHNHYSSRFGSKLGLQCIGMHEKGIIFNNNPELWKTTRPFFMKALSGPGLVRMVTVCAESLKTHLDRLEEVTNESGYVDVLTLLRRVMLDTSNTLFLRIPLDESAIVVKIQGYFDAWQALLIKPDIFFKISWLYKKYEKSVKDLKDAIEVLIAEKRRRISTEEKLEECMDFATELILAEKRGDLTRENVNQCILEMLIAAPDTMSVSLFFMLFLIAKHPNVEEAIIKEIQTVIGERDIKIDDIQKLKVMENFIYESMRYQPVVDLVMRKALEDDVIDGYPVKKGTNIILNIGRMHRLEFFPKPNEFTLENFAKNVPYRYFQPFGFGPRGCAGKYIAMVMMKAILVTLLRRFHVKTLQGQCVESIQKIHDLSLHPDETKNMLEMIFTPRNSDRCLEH
How it was run: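 Human placental microsomes as the aromatase source. Product formation was read by the 3H2O release method with [1β-3H]androstenedione at 500 nM as substrate.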

[3] = molecular target: T4, Cytochrome P450 11B1, mitochondrial (Homo sapiens, UniProt P15538); test: Inhibition of human CYP11B1 expressed in hamster V79MZh cells using [1,2-3H]-11-deoxycorticosterone as substrate; format: cell-based
T4 sequence (P15538 whole entry): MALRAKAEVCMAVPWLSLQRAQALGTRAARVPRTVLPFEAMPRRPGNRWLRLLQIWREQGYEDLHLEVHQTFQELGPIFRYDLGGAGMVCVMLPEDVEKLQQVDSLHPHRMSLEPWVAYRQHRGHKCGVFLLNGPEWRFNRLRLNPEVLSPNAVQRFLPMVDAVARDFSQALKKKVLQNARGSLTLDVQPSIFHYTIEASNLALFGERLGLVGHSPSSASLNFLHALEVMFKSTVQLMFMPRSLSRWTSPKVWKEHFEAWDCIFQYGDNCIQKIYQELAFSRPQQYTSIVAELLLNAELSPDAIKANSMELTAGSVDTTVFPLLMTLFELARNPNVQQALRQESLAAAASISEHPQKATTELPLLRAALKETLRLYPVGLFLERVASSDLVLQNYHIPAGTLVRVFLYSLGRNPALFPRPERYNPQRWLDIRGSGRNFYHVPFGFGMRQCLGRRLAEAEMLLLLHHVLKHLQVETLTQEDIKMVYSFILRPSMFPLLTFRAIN

Cytochrome P450 3A4 = Cytochrome P450 3A4 (Homo sapiens, UniProt P08684); test: Inhibition of recombinant CYP3A4 (unknown origin) expressed in baculovirus-infected insect microsomes; format: ADME, Microsome
Chain of Cytochrome P450 3A4 (P08684 whole entry): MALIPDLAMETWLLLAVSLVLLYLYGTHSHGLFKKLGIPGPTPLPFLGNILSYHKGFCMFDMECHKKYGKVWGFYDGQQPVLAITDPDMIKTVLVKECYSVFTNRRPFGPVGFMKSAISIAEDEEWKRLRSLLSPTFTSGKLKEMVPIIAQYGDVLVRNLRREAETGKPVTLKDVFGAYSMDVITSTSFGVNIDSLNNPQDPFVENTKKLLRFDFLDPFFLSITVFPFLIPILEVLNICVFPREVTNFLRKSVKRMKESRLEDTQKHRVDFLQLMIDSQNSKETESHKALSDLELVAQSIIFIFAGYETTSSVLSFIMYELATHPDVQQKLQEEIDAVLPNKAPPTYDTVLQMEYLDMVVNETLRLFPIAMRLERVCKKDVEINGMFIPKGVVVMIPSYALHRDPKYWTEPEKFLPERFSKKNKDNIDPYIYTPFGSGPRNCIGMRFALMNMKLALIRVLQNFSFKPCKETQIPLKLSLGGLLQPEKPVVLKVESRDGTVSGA
How it was run: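 Recombinant CYP3A4 in baculovirus-infected insect microsomes (Supersomes), assayed following the supplier's protocol.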

[4] = molecular target: T1, Steroid 17-alpha-hydroxylase/17,20 lyase; test: Inhibition of human CYP17; how it was run: as §1
[5] = molecular target: T1, Steroid 17-alpha-hydroxylase/17,20 lyase; test: Inhibition of human CYP17 expressed in Escherichia coli using 1,2[3H]-progesterone as substrate at 2000 nM in presence of NADPH relative to control; conditions: read-out: INH
[6] = molecular target: T2, Cytochrome P450 11B2, mitochondrial; test: Inhibition of human CYP11B2

IC50 [1]	IC50 [2]	Ratio IC50 (Homo sapiens)	IC50 (Aromatase)	IC50 [3]	IC50 (Cytochrome P450 3A4)	IC50 [4]	inhibition at 2 µM [5]	IC50 [6]	Structure (SMILES)
106 nM	17 nM	95	> 2000 nM	1610 nM	> 10000 nM	–	–	–	COc1ccc2ccc(-c3cccnc3)c(F)c2c1
147 nM	28 nM	104	> 2000 nM	2930 nM	1010 nM	–	–	–	COc1ccc2ccc(-c3cccnc3)c(Cl)c2c1F
64 nM	26 nM	9	> 2000 nM	235 nM	1760 nM	–	–	–	Oc1ccc2ccc(-c3cccnc3)c(Cl)c2c1
523 nM	30 nM	39	> 2000 nM	1160 nM	1260 nM	–	–	–	Oc1ccc2ccc(-c3cccnc3)c(F)c2c1
–	–	94	> 2000 nM	–	3560 nM	–	–	–	COc1ccc2ccc(-c3cccnc3)c(Cl)c2c1
454 nM	38 nM	37	> 2000 nM	1410 nM	> 10000 nM	–	–	–	COc1ccc2ccc(-c3cncc(F)c3)c(Cl)c2c1
–	–	–	> 2000 nM	–	–	721 nM	–	68 nM	COc1ccc2ccc(-c3cccnc3)cc2c1

Second part, the molecule before the results:

Structure (SMILES)	IC50 [1]	IC50 [2]	Ratio IC50 (Homo sapiens)	IC50 (Aromatase)	IC50 [3]	IC50 (Cytochrome P450 3A4)	IC50 [4]	inhibition at 2 µM [5]	IC50 [6]
COc1cncc(-c2ccc3ccc(OC)cc3c2Cl)c1	94 nM	24 nM	19	> 2000 nM	447 nM	> 10000 nM	–	–	–
COc1ccc2ccc(-c3cncc(O)c3)c(Cl)c2c1	11 nM	13 nM	546	> 2000 nM	7100 nM	6720 nM	–	–	–
Oc1cncc(-c2ccc3ccc(O)cc3c2Cl)c1	16 nM	27 nM	104	> 2000 nM	2820 nM	5050 nM	–	–	–
Oc1ccc2ccc(-c3cncnc3)c(Cl)c2c1	1520 nM	22 nM	110	> 2000 nM	2430 nM	2150 nM	–	–	–
Oc1ccc2ccc(-c3cncc4ccccc34)c(Cl)c2c1	1030 nM	66 nM	4	> 2000 nM	238 nM	1740 nM	–	–	–
c1cncc(-c2ccc3ccccc3c2)c1	–	–	–	–	–	–	3000 nM	–	–
Oc1ccc2ccc(-c3cccnc3)c(Cl)c2c1F	375 nM	25 nM	9	> 2000 nM	224 nM	> 10000 nM	–	–	–
Oc1ccc2ccc(-c3cncc(F)c3)c(Cl)c2c1	525 nM	33 nM	15	> 2000 nM	450 nM	3580 nM	–	–	–
COc1ccc2ccc(-c3cncnc3)c(Cl)c2c1	632 nM	72 nM	170	> 2000 nM	12300 nM	> 10000 nM	–	–	–
N#Cc1ccc(C2CCCc3cncn32)cc1 (stereo not drawn) [FADROZOLE]	–	–	–	–	–	–	–	< 5%	–
COc1ccc2ccc(-c3cncc4ccccc34)c(Cl)c2c1	294 nM	54 nM	7	> 2000 nM	362 nM	> 10000 nM	–	–	–
COc1cncc(-c2ccc3ccc(O)cc3c2Cl)c1	185 nM	15 nM	16	> 2000 nM	245 nM	4200 nM	–	–	–
